According to ChEMBL document CHEMBL4390653, “Potential anti-herpes and cytotoxic action of novel semisynthetic digitoxigenin-derivatives” (Eur J Med Chem, 2019):

How the values were obtained:
[1] = Selectivity index, ratio of Cytotoxicity against African green monkey Vero cells assessed as reduction in cell viability after 48 hrs by SRB assay to Antiviral activity against Herpes simplex virus 2-333 infected in African green monkey Vero cells assessed as inhibition of viral replication after 48 hrs by naphthol blue-black staining-based plaque reduction assay; format: toxicity; settings: Vero cells infected with HSV-2 333, read-out: Ratio CC50/IC50
Outline: (§1)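 Selectivity index = CC50 in Vero cells (SRB, 48 h) divided by plaque-reduction IC50 for the same virus strain.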

HCT-8 = assay: Cytotoxicity against human HCT8 cells assessed as inhibition of cell viability after 48 hrs by SRB assay; format: functional, cell-based; settings: HCT-8, 48 h
Outline: (§2)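 Cells seeded at 2.5 × 10^4 per well and exposed to a concentration range for 48 h, then SRB total-protein stain. PC3 grown in phenol-red-free DMEM with 1% glutamine; LNCaP in phenol-red-free RPMI 1640 with glutamine and non-essential amino acids. HCT-8 and H460 in RPMI 1640. MRC-5 (plus glutamine and non-essential amino acids) and primary gingival fibroblasts in DMEM. All media had 10% FBS, 37 °C, 5% CO2. Paclitaxel was the reference. IC50 versus untreated controls by nonlinear regression, three independent experiments.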

[2] = Selectivity index, ratio of Cytotoxicity against African green monkey Vero cells assessed as reduction in cell viability after 48 hrs by SRB assay to Antiviral activity against acyclovir-resistant Herpes simplex virus 1 29-R infected in African green monkey Vero cells assessed as inhibition of viral replication after 48 hrs by naphthol blue-black staining-based plaque reduction assay; format: toxicity; settings: Vero cells infected with HSV-1 29-R, read-out: Ratio CC50/IC50; outline: as §1
Human alphaherpesvirus 1 [3] = assay: Antiviral activity against acyclovir-sensitive Herpes simplex virus 1 KOS infected in African green monkey Vero cells assessed as inhibition of viral replication after 48 hrs by naphthol blue-black staining-based plaque reduction assay; format: functional, organism-based; settings: Human alphaherpesvirus 1, strain KOS
Outline: (§3)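 Vero cells in MEM with 10% FBS, 37 °C, 5% CO2. Confluent monolayers (2.5 × 10^5 cells/well) infected with about 100 PFU for 1 h at 37 °C. Non-cytotoxic concentrations were added after infection. Cells were then PBS-washed and overlaid with MEM plus 1.5% carboxymethylcellulose, with or without compound, for 48 h. Fixed, naphthol blue-black stained, plaques counted under a stereomicroscope. IC50 versus untreated controls by nonlinear regression; mean of three independent experiments.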

PC-3 = assay: Cytotoxicity against human PC3 cells assessed as inhibition of cell viability after 48 hrs by SRB assay; format: functional, cell-based; settings: PC-3, 48 h; outline: as §2
Human alphaherpesvirus 2 = assay: Antiviral activity against Herpes simplex virus 2-333 infected in African green monkey Vero cells assessed as inhibition of viral replication after 48 hrs by naphthol blue-black staining-based plaque reduction assay; format: functional, organism-based; settings: Human alphaherpesvirus 2, 333, Vero; outline: as §3
LNCaP = assay: Cytotoxicity against human LNCAP cells assessed as inhibition of cell viability after 48 hrs by SRB assay; format: functional, cell-based; outline: as §2
Human alphaherpesvirus 1 [4] = assay: Antiviral activity against acyclovir-resistant Herpes simplex virus 1 29-R infected in African green monkey Vero cells assessed as inhibition of viral replication after 48 hrs by naphthol blue-black staining-based plaque reduction assay; format: functional, organism-based; outline: as §3
[5] = Selectivity index, ratio of Cytotoxicity against African green monkey Vero cells assessed as reduction in cell viability after 48 hrs by SRB assay to Antiviral activity against acyclovir-sensitive Herpes simplex virus 1 KOS infected in African green monkey Vero cells assessed as inhibition of viral replication after 48 hrs by naphthol blue-black staining-based plaque reduction assay; format: toxicity; settings: Vero cells infected with HSV-1 KOS, read-out: Ratio CC50/IC50; outline: as §1
A549 = assay: Cytotoxicity against human A549 cells assessed as inhibition of cell viability after 48 hrs by SRB assay; format: functional, cell-based; settings: A549, 48 h
[6] = Cytotoxicity against African green monkey Vero cells assessed as reduction in cell viability after 48 hrs by SRB assay; format: cell-based; settings: chlorocebus sabaeus
Outline: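 Vero cells in MEM with 10% FBS, seeded at 2.5 × 10^4 cells/well. Exposed to a range of concentrations for 48 h at 37 °C, 5% CO2, then sulforhodamine B total-protein staining. CC50 is the concentration reducing viability by 50% versus untreated controls, from nonlinear regression; mean ± SD of three independent experiments.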

NCI-H460 = assay: Cytotoxicity against human H460 cells assessed as inhibition of cell viability after 48 hrs by SRB assay; format: functional, cell-based; settings: NCI-H460, 48 h; outline: as §2
[7] = Inhibition of porcine cortex Na+/K+-ATPase alpha1/2/3 subunit using ATP as substrate preincubated for 30 mins followed by substrate addition and measured after 30 mins by malachite green reagent-based assay; design: species or system Sus scrofa
[8] = Human alphaherpesvirus 1, 29-R, Vero, 48 h, read-out: IC50

| SMILES | selectivity ratio at 48 h [1] | IC50 (HCT-8) [µM] | selectivity ratio at 48 h [2] | IC50 (Human alphaherpesvirus 1 [3]) [µM] | IC50 (PC-3) [µM] | IC50 (Human alphaherpesvirus 2) [µM] | IC50 (LNCaP) [µM] | IC50 (Human alphaherpesvirus 1 [4]; [8]) [µM] | selectivity ratio at 48 h [5] | IC50 (A549) [µM] | CC50 at 48 h [6] [µM] | IC50 (NCI-H460) [µM] | IC50 [7] [µM] | IC50 (Human alphaherpesvirus 1 [4]; vero) |
| --- | --- | --- | --- | --- | --- | --- | --- | --- | --- | --- | --- | --- | --- | --- |
| C[C@]12CC[C@H](n3cc(CO[C@@H]4O[C@H](CO)[C@H](O)[C@H](O)[C@H]4O)nn3)C[C@H]1CC[C@@H]1[C@@H]2CC[C@]2(C)[C@@H](C3=CC(=O)OC3)CC[C@]12O | 234 | 2.58 | 315 | 0.98 | 2.75 | 1.24 | 7.49 | 0.92 | 296 | 2.19 | 290 |  |  |  |
| C[C@]12CC[C@H](NC(=O)CBr)C[C@H]1CC[C@@H]1[C@@H]2CC[C@]2(C)[C@@H](C3=CC(=O)OC3)CC[C@]12O |  | 1.74 |  |  | 1.7 |  | 3.42 |  |  | 1.4 | 36.1 |  |  |  |
| CC(=O)OC[C@H]1O[C@@H](OCc2cn([C@H]3CC[C@@]4(C)[C@H](CC[C@@H]5[C@@H]4CC[C@]4(C)[C@@H](C6=CC(=O)OC6)CC[C@]54O)C3)nn2)[C@H](OC(C)=O)[C@@H](OC(C)=O)[C@@H]1OC(C)=O | 75.1 | 3.57 | 135 | 6.27 | 7.05 | 3.8 | 7.32 | 2.11 | 45.5 | 3.74 | 286 |  |  |  |
| C[C@]12CC[C@H](NC(=O)CCl)C[C@H]1CC[C@@H]1[C@@H]2CC[C@]2(C)[C@@H](C3=CC(=O)OC3)CC[C@]12O | 61.3 | 1.45 | 247 | 0.69 | 1.92 | 1.37 | 1.96 | 0.34 | 122 | 1.17 | 84 |  |  |  |
| C[C@]12CC[C@H](NC(=O)CNc3ccc(Cl)cc3)C[C@H]1CC[C@@H]1[C@@H]2CC[C@]2(C)[C@@H](C3=CC(=O)OC3)CC[C@]12O | 224 | 1.68 | 174 | 1.51 | 1.18 | 1.4 | 1.28 | 1.8 | 208 | 1.38 | 314 | 1.14 | 10.8 |  |
| C[C@]12CC[C@H](n3cc(CO[C@@H]4O[C@H](CO)[C@@H](O[C@H]5O[C@H](CO)[C@@H](O)[C@H](O)[C@H]5O)[C@H](O)[C@H]4O)nn3)C[C@H]1CC[C@@H]1[C@@H]2CC[C@]2(C)[C@@H](C3=CC(=O)OC3)CC[C@]12O | 35.2 | 5.43 | 45.4 | 4.29 | 2.74 | 4.18 | 5.24 | 3.24 | 34.3 | 2.86 | 147 |  |  |  |
| CC(=O)OC[C@H]1O[C@@H](OCc2cn([C@H]3CC[C@@]4(C)[C@H](CC[C@@H]5[C@@H]4CC[C@]4(C)[C@@H](C6=CC(=O)OC6)CC[C@]54O)C3)nn2)[C@H](OC(C)=O)[C@@H](OC(C)=O)[C@H]1OC(C)=O |  | 5.91 |  |  | 6.23 |  | 11.3 |  |  | 3.94 | 216 |  |  |  |
| C[C@]12CC[C@H](NC(=O)CN3CCC(c4ccccc4)CC3)C[C@H]1CC[C@@H]1[C@@H]2CC[C@]2(C)[C@@H](C3=CC(=O)OC3)CC[C@]12O | 228 | 0.3 | 560 | 0.44 | 0.7 | 0.49 | 1.72 | 0.2 | 254 | 1.43 | 112 | 0.32 | 6.59 |  |
| Nc1nc2c(ncn2COCCO)c(=O)[nH]1 [ACYCLOVIR] | > 619 |  |  | 1.38 |  | 3.23 |  |  | > 1450 |  | > 2000 |  |  | Not Active |
| CC(=O)OC[C@H]1O[C@H](OCc2cn([C@H]3CC[C@@]4(C)[C@H](CC[C@@H]5[C@@H]4CC[C@]4(C)[C@@H](C6=CC(=O)OC6)CC[C@]54O)C3)nn2)[C@@H](OC(C)=O)[C@@H](OC(C)=O)[C@@H]1OC(C)=O | 86.4 | 1.9 | 65.4 | 10.1 | 2.92 | 4.55 | 3.13 | 6.01 | 39 | 1.57 | 393 | 1.59 | 4.46 |  |
| C[C@]12CC[C@H](n3cc(CO[C@@H]4O[C@H](CO)[C@@H](O)[C@H](O)[C@H]4O)nn3)C[C@H]1CC[C@@H]1[C@@H]2CC[C@]2(C)[C@@H](C3=CC(=O)OC3)CC[C@]12O | > 140 | 3.7 | > 111 | 2.79 | 2.35 | 2.14 | 4.69 | 2.71 | > 108 | 2.03 | > 300 |  |  |  |
| CC(=O)OC[C@H]1O[C@H](O[C@H]2[C@H](OC(C)=O)[C@@H](OC(C)=O)[C@H](OCc3cn([C@H]4CC[C@@]5(C)[C@H](CC[C@@H]6[C@@H]5CC[C@]5(C)[C@@H](C7=CC(=O)OC7)CC[C@]65O)C4)nn3)O[C@@H]2COC(C)=O)[C@H](OC(C)=O)[C@@H](OC(C)=O)[C@@H]1OC(C)=O | 18.5 | 9.51 | 5.42 | 26.3 | 29.5 | 9.75 | 23.8 | 33.4 | 6.86 | 12 | 181 |  |  |  |
